# According to ChEMBL document CHEMBL1145212, “Fluorinated diaryl sulfides as serotonin transporter ligands: synthesis, structure-activity relationship study, and in vivo evaluation of fluorine-18-labeled compounds as PET imaging agents” (J Med Chem, 2005):
# Assays:
# [1] = biological target: Sodium-dependent serotonin transporter (Rattus norvegicus) (UniProt P31652); assay: Specific binding of [18F]-AFA in rat striatum after citalopram treatment; n=3; assay type: functional, tissue-based; conditions: tested as the 18F-labelled form
# In short: (§1)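 Rats, three per group, were pretreated iv with blocker at 2 mg/kg in saline, or with saline as control, 10–15 min before tail-vein F-18 radioligand (about 20 µCi). Killed at 60 min and regional %ID/g determined. Specific binding = (region activity − cerebellum activity)/cerebellum activity; mean ± SD.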
# [2] = species on record: Rattus norvegicus; assay: Regional uptake of [18F]AFA in cerebellum of rat pretreated with compound 7d; n=3; assay type: functional, organism-based; conditions: tested as the 18F-labelled form
# [3] = species on record: Rattus norvegicus; assay: Regional uptake of [18F]AFA in frontal cortex of rat pretreated with compound 7d; n=3; assay type: functional, organism-based; conditions: tested as the 18F-labelled form
# [4] = species on record: Rattus norvegicus; assay: Regional uptake of [18F]AFA in hypothalamus of rat pretreated with compound GBR-12935; n=3; assay type: functional, organism-based; conditions: tested as the 18F-labelled form
# In short: (§2)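 Male Sprague-Dawley rats, three per group, received blocker (2 mg/kg iv in saline) or saline only (controls) 10–15 min before about 20 µCi of tail-vein F-18 radioligand. Killed 60 min after tracer. Blood and brain regions weighed and gamma-counted. %ID/g was decay- and tail-corrected; mean ± SD.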
# [5] = biological target: Sodium-dependent serotonin transporter (Rattus norvegicus) (UniProt P31652); assay: Specific binding of [18F]AFA in rat hippocampus after nisoxetine treatment; n=3; assay type: functional, tissue-based; conditions: tested as the 18F-labelled form; in short: as §1
# [6] = species on record: Rattus norvegicus; assay: Regional uptake of [18F]AFA in striatum of rat pretreated with compound 7d; n=3; assay type: functional, organism-based; conditions: tested as the 18F-labelled form
# [7] = species on record: Rattus norvegicus; assay: Regional uptake of [18F]AFA in frontal cortex of rat pretreated with compound GBR-12935; n=3; assay type: functional, organism-based; conditions: tested as the 18F-labelled form; in short: as §2
# [8] = species on record: Rattus norvegicus; assay: Regional uptake of [18F]-AFA in striatum of rat pretreated with compound GBR-12935; n=3; assay type: functional, organism-based; conditions: tested as the 18F-labelled form; in short: as §2
# [9] = biological target: Sodium-dependent serotonin transporter (Rattus norvegicus) (UniProt P31652); assay: Specific binding of [18F]AFA in rat thalamus after GBR-12935 treatment; n=3; assay type: functional, tissue-based; conditions: tested as the 18F-labelled form; in short: as §1
# [10] = species on record: Rattus norvegicus; assay: Regional uptake of [18F]AFA in blood of rat pretreated with compound 7d; n=3; assay type: functional, organism-based; conditions: tested as the 18F-labelled form
# [11] = species on record: Rattus norvegicus; assay: Regional uptake of [18F]AFA in thalamus of rat pretreated with compound GBR-12935; n=3; assay type: functional, organism-based; conditions: tested as the 18F-labelled form; in short: as §2
# [12] = species on record: Rattus norvegicus; assay: Regional uptake of [18F]AFA in thalamus of rat pretreated with compound citalopram; n=3; assay type: functional, organism-based; conditions: tested as the 18F-labelled form; in short: as §2
# [13] = biological target: Sodium-dependent serotonin transporter (Rattus norvegicus) (UniProt P31652); assay: Specific binding of [18F]AFA in rat hypothalamus after citalopram treatment; n=3; assay type: functional, tissue-based; conditions: tested as the 18F-labelled form; in short: as §1
# [14] = species on record: Rattus norvegicus; assay: Regional uptake of [18F]AFA in hippocampus of rat pretreated with compound GBR-12935; n=3; assay type: functional, organism-based; conditions: tested as the 18F-labelled form; in short: as §2
# [15] = biological target: Sodium-dependent serotonin transporter (Homo sapiens, UniProt P31645); assay: In vitro displacement of [3H]paroxetine from human serotonin transporter expressed in HEK293 cells; assay type: cell-based
# [16] = species on record: Rattus norvegicus; assay: Regional uptake of [18F]AFA in cerebellum of rat pretreated with compound citalopram; n=3; assay type: functional, organism-based; conditions: tested as the 18F-labelled form; in short: as §2
# [17] = species on record: Rattus norvegicus; assay: Regional uptake of [18F]AFA in frontal cortex of rat pretreated with compound citalopram; n=3; assay type: functional, organism-based; conditions: tested as the 18F-labelled form; in short: as §2
# [18] = biological target: Sodium-dependent serotonin transporter (Rattus norvegicus) (UniProt P31652); assay: Specific binding of [18F]AFA in rat hippocampus after GBR-12935 treatment; n=3; assay type: functional, tissue-based; conditions: tested as the 18F-labelled form; in short: as §1
# [19] = species on record: Rattus norvegicus; assay: Regional uptake of [18F]AFA in hypothalamus of rat pretreated with compound citalopram; n=3; assay type: functional, organism-based; conditions: tested as the 18F-labelled form; in short: as §2
# [20] = biological target: Sodium-dependent serotonin transporter (Rattus norvegicus) (UniProt P31652); assay: Specific binding in rat hypothalamus at 60 min postinjection in vivo; assay type: functional, organism-based; conditions: tested as the 18F-labelled form
# In short: (§3)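 Male Sprague-Dawley rats, n=3 per time point, received about 20 µCi of F-18 radioligand in saline iv by tail vein and were killed at 10–120 min. %ID/g was measured with decay and tail-residual correction. Hypothalamic specific binding = (%ID/g hypothalamus − %ID/g cerebellum)/%ID/g cerebellum; mean ± SD.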
# [21] = species on record: Rattus norvegicus; assay: Regional uptake of [18F]AFA in cerebellum of rat pretreated with compound GBR-12935; n=3; assay type: functional, organism-based; conditions: tested as the 18F-labelled form; in short: as §2
# [22] = species on record: Rattus norvegicus; assay: Regional uptake of [18F]AFA in hippocampus of rat pretreated with compound nisoxetine; n=3; assay type: functional, organism-based; conditions: tested as the 18F-labelled form; in short: as §2
# [23] = species on record: Rattus norvegicus; assay: Regional uptake of [18F]-AFA in hypothalamus of rat pretreated with compound nisoxetine; n=3; assay type: functional, organism-based; conditions: tested as the 18F-labelled form; in short: as §2
# [24] = biological target: Sodium-dependent serotonin transporter (Rattus norvegicus) (UniProt P31652); assay: Specific binding in rat hypothalamus at 30 min postinjection in vivo; assay type: functional, organism-based; conditions: tested as the 18F-labelled form; in short: as §3
# [25] = species on record: Rattus norvegicus; assay: Regional uptake of [18F]AFA in hippocampus of rat pretreated with compound 7d; n=3; assay type: functional, organism-based; conditions: tested as the 18F-labelled form
# Chain of Sodium-dependent serotonin transporter (Rattus norvegicus) (P31652 whole entry): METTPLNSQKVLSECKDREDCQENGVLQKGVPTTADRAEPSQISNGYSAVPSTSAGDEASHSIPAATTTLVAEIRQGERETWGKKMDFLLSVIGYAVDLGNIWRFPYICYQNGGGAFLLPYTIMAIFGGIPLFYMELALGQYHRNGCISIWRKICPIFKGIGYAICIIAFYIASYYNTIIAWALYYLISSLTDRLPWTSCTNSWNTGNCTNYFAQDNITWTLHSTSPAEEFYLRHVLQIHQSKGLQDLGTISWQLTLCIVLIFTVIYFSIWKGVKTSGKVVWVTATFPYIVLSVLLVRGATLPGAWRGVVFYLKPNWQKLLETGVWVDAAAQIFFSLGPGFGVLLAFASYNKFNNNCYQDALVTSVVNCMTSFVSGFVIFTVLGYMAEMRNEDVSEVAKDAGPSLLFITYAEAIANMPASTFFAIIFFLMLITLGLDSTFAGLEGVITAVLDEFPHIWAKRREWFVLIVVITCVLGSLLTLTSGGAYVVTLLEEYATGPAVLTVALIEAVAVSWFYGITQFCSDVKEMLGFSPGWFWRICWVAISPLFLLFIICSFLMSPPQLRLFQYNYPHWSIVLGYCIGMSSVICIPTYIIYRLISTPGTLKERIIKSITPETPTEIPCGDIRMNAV
# Chain of Sodium-dependent serotonin transporter (P31645 whole entry): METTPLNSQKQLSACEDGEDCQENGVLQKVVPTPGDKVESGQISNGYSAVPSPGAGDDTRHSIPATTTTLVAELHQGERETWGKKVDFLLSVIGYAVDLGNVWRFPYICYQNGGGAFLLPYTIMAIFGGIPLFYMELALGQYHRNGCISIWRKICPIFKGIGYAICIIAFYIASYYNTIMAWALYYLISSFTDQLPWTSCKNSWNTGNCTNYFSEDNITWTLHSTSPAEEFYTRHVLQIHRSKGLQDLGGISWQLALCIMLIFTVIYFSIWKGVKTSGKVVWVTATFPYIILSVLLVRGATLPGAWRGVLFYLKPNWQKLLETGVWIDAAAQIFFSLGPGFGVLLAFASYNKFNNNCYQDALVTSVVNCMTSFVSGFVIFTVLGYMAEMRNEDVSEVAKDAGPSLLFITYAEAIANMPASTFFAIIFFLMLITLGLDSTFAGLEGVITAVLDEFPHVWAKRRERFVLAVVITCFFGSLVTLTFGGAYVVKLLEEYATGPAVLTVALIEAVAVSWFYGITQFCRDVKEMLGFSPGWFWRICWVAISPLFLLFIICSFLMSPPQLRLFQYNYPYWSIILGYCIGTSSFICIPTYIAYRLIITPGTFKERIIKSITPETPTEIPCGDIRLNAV
structure (smiles),measurement,setting,value
CN(C)Cc1ccccc1Sc1ccc(CF)cc1N,Specific binding,[1],0.52 %ID/g
same,Uptake,[2],0.09 %ID/g
same,Uptake,[3],0.12 %ID/g
same,Uptake,[4],0.87 %ID/g
same,Specific binding,[5],2.72 %ID/g
same,Uptake,[6],0.14 %ID/g
same,Uptake,[7],0.76 %ID/g
same,Uptake,[8],0.7 %ID/g
same,Specific binding,[9],4.38 %ID/g
same,Uptake,[10],0.11 %ID/g
same,Uptake,[11],0.74 %ID/g
same,Uptake,[12],0.16 %ID/g
same,Specific binding,[13],1.37 %ID/g
same,Uptake,[14],0.59 %ID/g
same,Ki,[15],1.04 nM
same,Uptake,[16],0.08 %ID/g
same,Uptake,[17],0.11 %ID/g
same,Specific binding,[18],3.51 %ID/g
same,Uptake,[19],0.18 %ID/g
same,Specific binding,[20],4.56 %ID/g
same,Uptake,[21],0.13 %ID/g
same,Uptake,[22],0.47 %ID/g
same,Uptake,[23],0.73 %ID/g
same,Specific binding,[24],2.27 %ID/g
same,Uptake,[25],0.13 %ID/g
